This is a sample that favours compounds with a hit; in the whole collection about 2.2% have one here.
Hck-Nef inh – inhibitors of human Hck kinase activated by Nef; P08631; Recombinant Hck-YEEI plus Nef, Z-Lyte FRET kinase assay; inhibition, % at 20 µM; 220,000 tested, 0.68% active;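 active = Hck-Nef kinase inhibition above about 50%, limit read from the data; inactive = inhibition below that limit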
Biofilm kill mix – mixture kills Candida albicans biofilm cells | 120,000 tested, 0.02% active | inhibition, % at 7.6 µM | C. albicans biofilm persisters + clotrimazole, fluorescence viability; primary screen in compound mixtures of four per well | AID 1242;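 active = inhibition above 30.3% in the primary screen of four-compound pools, then above 30% when the compound was retested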;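 note: compounds exposed to preformed 24 h biofilms for 48 h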
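Incubation: 24 h biofilm formation, then 48 h compound exposure, 37 °C | Material: C. albicans biofilms | Buffer or medium: RPMI/MOPS medium, pH 7.0 | Measured by: 2-h Alamar Blue fluorescence, 535/590 nm excitation/emission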
p97 ATPase inh – human p97 ATPase inhibition; P55072; recombinant p97 ATPase, Kinase-Glo ATP luminescence, 3 h; inhibition, % at 8 µM; 220,000 tested, 0.42% active; AID 1481; in the data active = inhibition above about 15%
PERK inhibitor – inhibitors of human PERK kinase. CHO PERK-DD fusion, SEAP luminescence translation reporter. Q9NZJ5. 220,000 tested, 0.17% active. inhibition, % at 5.6 µM;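 active = inhibition above the mean inhibition of all tested compounds plus 3 SD, set separately per screening campaign, cut at about 2.9% in these data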;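 note: PERK kinase domain activated by AP20187 dimerizer at 100 nM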
Target sequence (Q9NZJ5 whole entry, looked up, the tested form may be a part): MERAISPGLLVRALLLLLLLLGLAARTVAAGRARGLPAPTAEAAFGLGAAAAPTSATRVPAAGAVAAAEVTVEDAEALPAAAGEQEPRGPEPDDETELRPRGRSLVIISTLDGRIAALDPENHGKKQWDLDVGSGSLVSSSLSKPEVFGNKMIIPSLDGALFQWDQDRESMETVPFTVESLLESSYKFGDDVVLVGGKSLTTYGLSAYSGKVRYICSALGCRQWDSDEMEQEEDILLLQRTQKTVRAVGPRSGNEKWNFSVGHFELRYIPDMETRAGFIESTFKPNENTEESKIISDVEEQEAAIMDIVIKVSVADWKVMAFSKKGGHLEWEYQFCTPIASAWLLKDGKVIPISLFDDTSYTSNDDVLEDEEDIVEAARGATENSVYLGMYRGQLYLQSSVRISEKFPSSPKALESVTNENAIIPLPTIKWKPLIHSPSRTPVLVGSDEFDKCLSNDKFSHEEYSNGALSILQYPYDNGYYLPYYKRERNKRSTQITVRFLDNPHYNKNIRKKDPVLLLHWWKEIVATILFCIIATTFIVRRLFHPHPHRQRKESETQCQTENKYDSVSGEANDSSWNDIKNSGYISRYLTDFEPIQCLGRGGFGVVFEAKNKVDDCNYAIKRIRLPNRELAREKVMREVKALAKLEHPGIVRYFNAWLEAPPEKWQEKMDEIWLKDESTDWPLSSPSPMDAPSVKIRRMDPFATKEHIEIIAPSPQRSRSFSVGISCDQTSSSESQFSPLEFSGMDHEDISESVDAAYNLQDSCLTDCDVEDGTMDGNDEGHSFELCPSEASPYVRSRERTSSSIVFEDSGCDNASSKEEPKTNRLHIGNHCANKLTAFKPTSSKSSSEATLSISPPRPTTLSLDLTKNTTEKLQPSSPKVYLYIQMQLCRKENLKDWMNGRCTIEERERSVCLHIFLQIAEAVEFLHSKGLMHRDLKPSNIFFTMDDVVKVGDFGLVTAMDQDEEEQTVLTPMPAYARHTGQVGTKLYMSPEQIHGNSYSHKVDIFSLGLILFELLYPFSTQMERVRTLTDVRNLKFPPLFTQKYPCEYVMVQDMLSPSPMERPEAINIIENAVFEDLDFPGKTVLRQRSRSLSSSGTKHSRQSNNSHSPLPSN
14-3-3 Bad PPI – disrupts binding of bovine 14-3-3 zeta to phospho-Bad peptide | P63103 | TR-FRET 14-3-3zeta/Dy647-pBad peptide displacement, 1 h | inhibition, % at 21.7 µM | 220,000 tested, 0.71% active;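 active = inhibition above about 70%, limit read from the data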
eIF4E 4G PPI – eIF4E/eIF4G interaction inhibition in translation initiation | 220,000 tested, 0.37% active | AID 782 | TR-FRET eIF4E-eIF4GI(517-606) binding, 2 h | inhibition, % at 21.7 µM;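 active = inhibition above about 30%, limit read from the data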
Numbers stand for hits; - = inactive; . = no result given; + = active, no number; [ ] = remark or other dose.

SMILES	Hck-Nef inh	Biofilm kill mix	p97 ATPase inh	PERK inhibitor	14-3-3 Bad PPI	eIF4E 4G PPI
CC(C)Cn1nc(NC(=O)C(C)(C)C)c2cc3ccccc3nc21	-	.	-	-	-	-
Cc1cc(N2CCCCC2)nc(NCc2ccccc2)n1	-	.	-	-	-	67
Cc1ccc(Nc2ncnc3ccccc23)cc1	-	-	-	-	-	-
O=c1oc2c(CN3CCOCC3)c(O)ccc2c2c1CCCC2	54.2	.	-	-	-	-
CC(CC(=O)O)CC(=O)Nc1ccc(Br)cc1 (stereo not drawn)	-	-	-	-	-	-
Cc1cccc(Nc2ncnc3ccccc23)c1	-	.	-	-	73	-
CC(C)(C)NS(=O)(=O)c1cc(C(=O)Nc2sccc2C#N)ccc1Cl	-	-	-	-	-	-
C#CCNC(=O)C1=C[C@@H](c2cn(C(C)=O)c3ccccc23)C[C@@H](OCc2ccc(CO)cc2)O1	-	-	-	-	-	-
O=C(c1ccccc1)N(Nc1ccccc1)c1ccccc1	-	-	-	-	-	98.5
COc1cc(/C=N/N=C2/SCC(=O)N2c2ccc(O)cc2)ccc1O	-	-	-	-	-	-
Cc1nn(CCC(=O)O)c2nc(-c3cccnc3)cc(C(F)(F)F)c12	-	.	-	-	73	-
OCCN(Cc1ccccc1)Cc1ccccc1Cl	-	.	-	-	-	-
Cc1cccn2c(=O)c3cc(C(=O)NCCc4ccccc4)c(=N)n(CCCn4ccnc4)c3nc12	60.8	.	-	-	-	-
Cc1ccc(C)c(S(=O)(=O)N/N=C/c2ccc(N3CCOCC3)cc2)c1	-	-	-	-	-	-
CC1=NN(Cc2c(C)nn(Cc3ccccc3)c2C)C(C)(C)C1	-	-	-	-	-	-
C#CCn1c(=NC(=O)c2cc(Cl)sc2Cl)sc2cc(S(N)(=O)=O)ccc21	-	-	-	-	76.4	-
CCCc1cc(=O)oc2c(CN3CCOCC3)c(O)ccc12	65.2	.	-	-	-	-
O=c1[nH]c(-c2ccccc2Cl)nc2c1sc(=S)n2-c1ccccc1	-	-	-	-	71	-
Cc1cc(C)nc(SCc2nnc(SCC(=O)O)n2-c2ccccc2)n1	-	-	-	-	-	-
O=C(Nc1ccc(S(=O)(=O)Nc2ncccn2)cc1)c1ccc2ncsc2c1	-	-	-	2.9	80.7	51.4
O=C(C1CCN(Cc2cc(Cl)ccc2O)CC1)N1CCN(Cc2ccccc2)CC1	-	.	-	-	-	82
C/C(=N\NC(=O)Cc1cccn1C)c1ccco1	-	-	-	-	-	44
COc1ccc(NC(=S)N2CCN(C(=O)C3CCCO3)CC2)c(OC)c1 (stereo not drawn)	-	-	-	-	-	-
C/C(CC(=O)NC1CCCC1)=N\NC(=O)C1CCCCC1	-	-	-	-	97	-
O=[N+]([O-])c1ccc2nc(-c3ccccc3)cc(-c3ccccc3)c2c1	-	-	-	-	-	-
SMILES	Hck-Nef inh	Biofilm kill mix	p97 ATPase inh	PERK inhibitor	14-3-3 Bad PPI	eIF4E 4G PPI
Cc1cc2ccccn2c1C(=O)c1ccc([N+](=O)[O-])o1	-	-	-	-	-	-
Cc1ccc2c(CC(=O)Nc3cccc(S(=O)(=O)N4CCOCC4)c3)coc2c1	-	-	-	-	-	-
Cc1ccc(C2CC(=O)C(C=NCCN3CCN(C(=S)Nc4ccccc4)CC3)=C(O)C2)cc1 (stereo not drawn)	-	-	-	-	-	97
NC(=O)C12CCCC(Br)(CCC1)C2	-	-	-	-	-	91.6
Cc1ccc(S(=O)(=O)N2CCN(C(C)C(=O)Nc3ccccc3-c3ccccc3)CC2)cc1 (stereo not drawn)	-	-	-	-	-	32[fluorescence artefact?]
O=S(=O)(c1ccccc1)N1CCN(Cc2cccc(Cl)c2)CC1	-	.	-	-	72.4	-
Cc1[nH]c2ccccc2c1/C=N/NC(=O)C1CC1(c1ccccc1)c1ccccc1 (stereo not drawn)	-	-	-	-	-	-
CCN(c1ccccc1)S(=O)(=O)c1ccc(Cl)c(NC(=O)CN(C)C2CCN(C)CC2)c1	-	-	-	-	90	-
O=C(CSc1nc2ccccc2n1CCc1ccccc1)N1CCOCC1	-	-	-	-	-	-

Source: PubChem
